Results of several laboratories.
Compare with care: the assays were run in different laboratories.
Target: Protein kinase C epsilon type (PRKCE, Homo sapiens, UniProt Q02156)
Sequence (Q02156 1-737, as in one of the studies): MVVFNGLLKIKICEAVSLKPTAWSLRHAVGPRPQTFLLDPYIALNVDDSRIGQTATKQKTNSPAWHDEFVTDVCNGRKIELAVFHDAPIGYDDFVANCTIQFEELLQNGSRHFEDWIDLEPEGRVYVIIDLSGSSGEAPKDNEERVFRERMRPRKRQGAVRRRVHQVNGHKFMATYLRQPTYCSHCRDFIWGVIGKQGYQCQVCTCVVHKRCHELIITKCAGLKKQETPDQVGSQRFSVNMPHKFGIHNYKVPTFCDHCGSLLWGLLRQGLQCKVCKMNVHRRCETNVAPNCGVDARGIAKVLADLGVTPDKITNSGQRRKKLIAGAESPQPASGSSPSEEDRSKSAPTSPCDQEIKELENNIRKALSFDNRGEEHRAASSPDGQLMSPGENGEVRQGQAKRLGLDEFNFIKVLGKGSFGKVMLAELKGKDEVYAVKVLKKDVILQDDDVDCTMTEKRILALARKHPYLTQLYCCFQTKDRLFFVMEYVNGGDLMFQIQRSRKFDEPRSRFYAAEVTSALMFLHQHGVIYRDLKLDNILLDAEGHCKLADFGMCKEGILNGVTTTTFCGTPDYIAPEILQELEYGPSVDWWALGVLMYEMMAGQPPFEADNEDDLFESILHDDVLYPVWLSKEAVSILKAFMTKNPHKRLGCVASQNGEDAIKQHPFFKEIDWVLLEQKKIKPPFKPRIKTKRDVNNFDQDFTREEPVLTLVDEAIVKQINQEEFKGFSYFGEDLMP

`C[C@H]1CCN(c2nccc(-c3cnn4ncccc34)n2)C1` has a remaining binding of 100% (binding; 1 µM).
`c1cncc(-c2cccc(Nc3nccc(NC4CCCCC4)n3)c2)c1` has a remaining binding of 46% (binding; competition with immobilised ligand; 10 µM).
For `O=C(NCCCN1CCOCC1)c1ccc(Nc2ncc(Cl)c(-c3ccc(Cl)s3)n2)cc1`, the remaining binding was 67% (binding; competition with immobilised ligand; 1 µM).
For `C[C@@H]1CN(c2ccc3ncc(-c4ccc5[nH]nc(C6CC6)c5c4)n3n2)C[C@H](C)O1`, the remaining binding was 64% (binding; competition with immobilised ligand; 0.5 µM).
`CN(C)c1nccc(-c2cnc3ncccn23)n1` has a remaining binding of 100% (binding; 1 µM).
`COCCOc1nc(-c2ccc(Cl)nc2)nc2c1CN(C(=O)c1ncn3ccccc13)CC2` has a remaining binding of 89% (cell-free assay; competition with immobilised ligand; 0.1 µM).
For `F[C@@H]1CCN(c2nccc(-c3cnn4ncccc34)n2)C1`, the remaining binding was 88% (binding; 1 µM).
`COc1ccc2c(O[C@@H]3C[C@H]4C(=O)N[C@]5(C(=O)O)CC5/C=C\CCCCC[C@H](NC(=O)OC5CCCC5)C(=O)N4C3)cc(-c3csc(NC(=O)C(C)C)n3)nc2c1C` (some centres unmarked) gave a remaining binding of 58% (cell-free assay; competition with immobilised ligand; 1 µM).
The remaining binding of `N[C@H]1CCN(c2nccc(-c3cnn4ncccc34)n2)C1` is reported as 100% (binding; 1 µM).
`O=C(c1ccc(Nc2nccc(-c3cc4ccccc4s3)n2)cc1)N1CCC(N2CCCC2)CC1` has a remaining binding of 68% (binding; competition with immobilised ligand; 1 µM).
For `N#Cc1ccccc1CSc1nnc2c(n1)[nH]c1ccccc12`, the remaining binding was 100% (binding; competition with immobilised ligand; 10 µM).
`O=C(NCCCN1CCOCC1)c1ccc(Nc2nccc(-c3cc4ccccc4s3)n2)cc1` has a remaining binding of 71% (binding; competition with immobilised ligand; 1 µM).
For `COc1cnc(Nc2cccc(S(N)(=O)=O)c2)nc1N1CCN(c2ccccc2)C(=O)C1`, the remaining binding was 100% (binding; competition with immobilised ligand; 1 µM).
With `CN(CCCC(F)(F)F)c1nccc(-c2cnn3ncccc23)n1` the remaining binding was 82% (binding; 1 µM).
With `CN(C)C(=O)Cn1cc(-c2nc(C3(c4ccc(-c5cnc(N)nc5)cc4)CC3)no2)cn1` the remaining binding was 90% (cell-free assay; competition with immobilised ligand; 1 µM).
`Nc1ncc2c(n1)-c1c([nH]c3ccc(C#CC4CC4)cc13)CCCC2` gave a remaining binding of 98% (binding; competition with immobilised ligand; 1 µM).
For `COc1cc(-c2cn(C3CCc4c(F)cccc4N(CC(F)(F)F)C3=O)nn2)ccc1-n1cnc(C)c1` (centres unmarked), the remaining binding was 100% (cell-free assay; competition with immobilised ligand; 1 µM).
`Cc1cnn2ncc(-c3ccnc(N(C)C)n3)c2c1` gave a remaining binding of 100% (binding; 1 µM).
With `CNC(=O)[C@@H]1CC[C@@H](n2c(-c3ccc4cnccc4c3)nc3ccc(C(=O)NCc4cccc(C(N)=O)c4)cc32)C1` the remaining binding was 85% (binding; competition with immobilised ligand; 1 µM).
The remaining binding of `O=C(NCC1CCOCC1)c1n[nH]cc1NC(=O)c1c(F)cccc1F` is reported as 87% (binding; competition with immobilised ligand; 1 µM).
With `O=C(Nc1ccc(Oc2ccc(F)cc2)cc1)N1CCc2ncccc2[C@H]1c1ccc(F)cc1` the remaining binding was 100% (cell-free assay; competition with immobilised ligand; 1 µM).
For `CN(C)c1nccc(-c2cnn3ncccc23)n1`, the remaining binding was 100% (binding; 1 µM).
For `O=C(N[C@H]1CCCCC/C=C\C2C[C@@]2(C(=O)O)NC(=O)[C@@H]2C[C@@H](Oc3ccncc3)CN2C1=O)OC1CCCC1` (some centres unmarked), the remaining binding was 100% (cell-free assay; competition with immobilised ligand; 1 µM).
For `C=CC(=O)N1CCC(C(=O)NCC(=O)N2CCN(c3nc(-c4cnc(N)nc4C(F)F)nc(N4CCOCC4)n3)CC2)CC1`, the remaining binding was 79% (binding; competition with immobilised ligand; 1 µM).
The remaining binding of `Cn1nc(C(=O)NCc2ccc(C(=O)O)cc2)cc1-c1ccc2[nH]ccc2c1` is reported as 64% (cell-free assay; competition with immobilised ligand; 0.1 µM).
`CC(C)(C)c1ccc(-c2nc(CBr)nn2-c2cccc(O)c2)cc1` has a remaining binding of 73% (cell-free assay; competition with immobilised ligand; 10 µM).
